Data set [1] in a line: Cytotoxicity against multidrug resistant Pgp expressing human NCI/ADR cells after 72 hrs by sulforhodamine B test. The note with it: NCI/ADR-RES. Format: functional, cell-based. Background: Sulforhodamine B stains cellular protein and so reports cell mass.
A short description of data set [2]: Cytotoxicity against paclitaxel resistant human 1A9PTX10 cells expressing class 1 beta-tubulin mutant after 72 hrs. The class given is functional, cell-based. The note with it: 1A9/ptx-10, 72 h.
Data set [3] deals with DLD-1. Nature of the data set: Antitumor activity against Pgp expressing multidrug resistant human DLD1 cells xenografted SCID mouse assessed as tumor growth delay at 10 mg/kg, iv administered for 3 days. Format: functional. Summed up: (§1)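 Female SCID mice (6-8 weeks), 5 per treated group, 10 untreated controls, bearing DLD-1 (Pgp+) human colon xenografts. Dosing was iv by tail vein from day 5 after implant, ×3. Stock was 30 mg/mL in Tween-80/ethanol 1:1, diluted in 0.9% saline. Caliper volume V=0.4·l·w² every 3-4 days. Growth delay was time to 600 mm3, interpolated from log(volume) vs time. Cox-Mantel test was used versus control. Cure meant no palpable tumor on day 167.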
A general note: A xenograft is tissue or cells of one species grown in another, often human tumour cells in immunodeficient mice.

For data set [4], the species on record is Bos taurus. Kind of data set: Induction of calf brain tubulin polymerization at 10 uM after 12 mins in presence of GTP by spectrophotometric assay. Summed up: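 Calf brain microtubule protein, 1 mg/mL in MES buffer with 3 M glycerol, was assembled at 37 °C with 1 mM GTP and 10 µM drug. Turbidity was followed at 350 nm. Tubulin stored in liquid nitrogen was centrifuged just before use and adjusted to 1 mg/mL. CaCl2 (6 mM) was added at 50 min to follow depolymerization.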

A short description of data set [5]: Cytotoxicity against paclitaxel resistant human 1A9PTX22 cells expressing class 1 beta-tubulin mutant after 72 hrs. The class given is functional, cell-based. The following applies: 1A9/ptx-22, 72 h.
In the next data set the test system is BXPC-3. Nature of the data set: Cytotoxicity against multidrug resistant human BxPC3 cells after 72 hrs by MTT assay. The class given is functional, cell-based. The following applies: BXPC-3, 72 h. Summed up:
(§2)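 Pancreatic lines were cultured per ATCC, seeded at 2.5 × 10^4 cells/well and allowed to adhere overnight. The medium was replaced with drug diluted from a 10 mM DMSO stock, or vehicle, for 72 h, in triplicate, with at least three independent trials. MTT at 0.5 mg/mL was added for 3 h, formazan was dissolved in acidified isopropanol, and A570 was read. IC50 came from sigmoid-Emax nonlinear regression.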

Data set [6] has as its system DLD-1. Nature of the data set: Antitumor activity against Pgp expressing multidrug resistant human DLD1 cells xenografted SCID mouse assessed as tumor growth at 20 mg/kg, iv administered for 3 days after 167 days. Format: functional, organism-based. More on the design: dose 20 mg/kg. Summed up: as §1
Data set [7] has as its system DLD-1. Nature of the data set: Antitumor activity against Pgp expressing multidrug resistant human DLD1 cells xenografted SCID mouse assessed as tumor growth at 10 mg/kg, iv administered for 3 days after 167 days. More on the design: dose 10 mg/kg. The class given is functional, organism-based. In outline:
as §1

Another data set has as its system MIA PaCa-2. Kind of data set: Cytotoxicity against multidrug resistant human MIAPaCa2 cells after 72 hrs by MTT assay. The class given is functional, cell-based. The following applies: MIA PaCa-2, 72 h. Summed up:
as §2
(Tetrazolium dyes change colour on reduction, which living cells bring about.)

The species entered for data set [8] is Bos taurus. Kind of data set: Induction of calf brain tubulin polymerization at 10 uM in absence of GTP by spectrophotometric assay.
Data set [9] in a line: Cytotoxicity against human primary pancreatic ductal cells after 72 hrs by MTT assay. Format: cell-based.
A further data set concerns PANC-1. Nature of the data set: Cytotoxicity against multidrug resistant human PANC1 cells after 72 hrs by MTT assay. Format: functional, cell-based. The note with it: PANC-1, 72 h. Summed up: as §2
The subject of data set [10] is CFPAC-1. Nature of the data set: Antitumor activity against mdr1 expressing multidrug resistant human CFPAC1 cells xenografted Swiss mouse assessed as reduction in tumor volume at 20 mg/kg, iv administered for 3 days after 8 weeks. The class given is functional, organism-based. Further details: dose 20 mg/kg. Summed up:
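CFPAC-1 (mdr1-high) pancreatic cells, 1 × 10^6 in 200 µL PBS, were injected into both flanks. Treatment began on day 19 at about 100 mm3. Dosing was iv by tail vein on days 19, 22 and 25 at 20 mg/kg each (60 mg/kg total). Stock was 30 mg/mL in Tween-80/ethanol 1:1, diluted in PBS to 0.2 mL. Caliper volume was V=0.4·l·w².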

Data set [11] concerns CFPAC-1. Kind of data set: Cytotoxicity against multidrug resistant human CFPAC1 cells after 72 hrs by MTT assay. The class given is functional, cell-based. The following applies: CFPAC-1, 72 h. In outline: as §2
Data set [12] has as its system DLD-1. Nature of the data set: Antitumor activity against Pgp expressing multidrug resistant human DLD1 cells xenografted SCID mouse assessed as tumor growth delay at 40 mg/kg, iv administered for 3 days. The class given is functional. In outline:
as §1

In the next data set the test system is A2780. Nature of the data set: Cytotoxicity against human A2780 cells after 72 hrs. Format: functional, cell-based. The note with it: A2780, 72 h.
In data set [13] the test system is DLD-1. Kind of data set: Antitumor activity against Pgp expressing multidrug resistant human DLD1 cells xenografted SCID mouse assessed as tumor growth delay at 20 mg/kg, iv administered for 3 days. The class given is functional. In outline:
as §1

Data set [14] is described as follows: Cytotoxicity against multidrug resistant Pgp expressing human LCC6 cells after 72 hrs by sulforhodamine B test. The class given is functional, cell-based. The note with it: LCC-6, 72 h.
Data set [15] concerns MCF7. Nature of the data set: Cytotoxicity against Pgp deficient human MCF7 cells after 72 hrs by sulforhodamine B test. The class given is functional, cell-based. The note with it: MCF7, 72 h.
For data set [16], the system named is MCF7. Nature of the data set: Resistance index, Ratio of IC50 for multidrug resistant Pgp expressing human NCI/ADR cells to IC50 for Pgp deficient human MCF7 cells. Format: functional. More on the design: reference not given here.
A further data set relates to C6. Nature of the data set: Resistance index, Ratio of IC50 for multidrug resistant Pgp expressing human LCC6 cells to IC50 for Pgp deficient human LCC6 cells. Format: functional. More on the design: reference not given here.
The species named for data set [17] is Bos taurus. Nature of the data set: Induction of calf brain tubulin polymerization at 10 uM by spectrophotometric assay. Summed up: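 Calf brain microtubule protein diluted to 1 mg/mL in MES buffer with 3 M glycerol; taxoid at 10 µM. Assembly followed at 37 °C as turbidity change at 350 nm. 6 mM CaCl2 added after 50 min to follow depolymerization. Tubulin is 85% of the protein. Runs used either centrifuged tubulin or tubulin used as stored, with 1 mM GTP in some runs.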

Data set [18] in a line: Cytotoxicity against Pgp deficient human LCC6 cells after 72 hrs by sulforhodamine B test. The class given is functional, cell-based. The following applies: C6, 72 h.
Data set [19] is filed under the species Bos taurus. Nature of the data set: Induction of calf brain tubulin polymerization at 10 uM in after 5 mins in absence of GTP by spectrophotometric assay.
A further data set concerns Mus musculus. Nature of the data set: Toxicity in Pgp expressing multidrug resistant human DLD1 cells xenografted SCID mouse at 20 mg/kg, iv administered for 3 days. The class given is organism-based, DLD-1. More on the design: dose 20 mg/kg, route intravenous. The following applies: in vivo, 72 h. In outline: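 Female SCID mice with DLD-1 (Pgp+) colon xenografts, 5 per group. Dosing was iv by tail vein, 20 mg/kg ×3 from day 5 post-implant, in Tween-80/ethanol diluted with saline. Toxicity was counted as animals that died or lost more than 20% body weight.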

Active and inactive are the calls of the source. The rule behind the calls is not given here.

As a reminder, the IC50 is the concentration at which inhibition is half-maximal.

For the compound `CC(=O)O[C@@]12CO[C@@H]1C[C@H](O)[C@@]1(C)C(=O)[C@H](OC(=O)C3CC3)C3=C(C)[C@@H](OC(=O)[C@H](O)[C@H](C=C(C)C)NC(=O)OC(C)(C)C)C[C@@](O)([C@@H](OC(=O)c4ccccc4)[C@H]21)C3(C)C`, the half-maximal inhibitory concentration (IC50) in [1] was determined as 3.9 nM; in data set [2], 9 nM; in [5], 3.94 nM; in the data set on BXPC-3 it was 1.04 nM; in the data set on MIA PaCa-2 it was 0.92 nM; in the data set on PANC-1, 3.68 nM. Moreover, the IC50 in the data set with CFPAC-1 [11] was determined as 0.83 nM; in the data set on A2780, 0.44 nM. Also, the Activity in the data set with DLD-1 [3] was 37 days; in the data set filed under Bos taurus [4], 90%; in data set [9], “Non-toxic”; in the data set on DLD-1 [12] it was greater than 150 days; with DLD-1 [13], greater than 150 days. Besides, the outcome in the data set on DLD-1 [6], in the data set filed under Bos taurus [8] and in the data set with CFPAC-1 [10] was Active. Besides, in the data set with DLD-1 [7], the result was inactive.
On to `COC(=O)O[C@H]1C(=O)[C@@]2(C)[C@H]([C@H](OC(=O)c3cccc(OC)c3)[C@]3(O)C[C@H](OC(=O)[C@H](O)[C@H](C=C(C)C)NC(=O)OC(C)(C)C)C(C)=C1C3(C)C)[C@]1(OC(C)=O)CO[C@@H]1C[C@@H]2O`, for which the concentration for half-maximal inhibition (IC50) in data set [14] is 1.6 nM; in [1], 1.4 nM; with MCF7 [15], 0.4 nM; in data set [18], 0.6 nM. Besides, the “Ratio IC50” value came out at 3.5 with MCF7 [16] and 2.7 in the data set with C6. In addition, the outcome in the data set listed under Bos taurus [8] and in the data set filed under Bos taurus [17] was Active.
Take `COc1ccc(CC(=O)O[C@H]2C(=O)[C@@]3(C)[C@H]([C@H](OC(=O)c4cccc(OC)c4)[C@]4(O)C[C@H](OC(=O)[C@H](O)[C@H](C=C(C)C)NC(=O)OC(C)(C)C)C(C)=C2C4(C)C)[C@]2(OC(C)=O)CO[C@@H]2C[C@@H]3O)cc1`: the IC50 worked out at 0.4 nM in data set [14], 1.8 nM in data set [1], 0.6 nM in the data set on MCF7 [15] and 0.4 nM in data set [18]. The “Ratio IC50” value is 3 with MCF7 [16] and 1 in the data set with C6.
For `CCC(=O)O[C@H]1C(=O)[C@@]2(C)[C@H]([C@H](OC(=O)c3cccc(OC)c3)[C@]3(O)C[C@H](OC(=O)[C@H](O)[C@H](C=C(C)C)NC(=O)OC(C)(C)C)C(C)=C1C3(C)C)[C@]1(OC(C)=O)CO[C@@H]1C[C@@H]2O`, the IC50 in data set [1] stood at 0.33 nM; in data set [2] it was 3.65 nM; in the data set with MCF7 [15], 0.36 nM; in data set [5], 3.88 nM; in the data set with BXPC-3 it was 3.03 nM; with MIA PaCa-2 it was 0.68 nM. For the same compound, the IC50 in [18] is 1 nM; in the data set on PANC-1, 22.6 nM; in the data set on CFPAC-1 [11], 0.89 nM; in the data set on A2780 it was 0.76 nM. In addition, the Activity in the data set filed under Bos taurus [19] was greater than 90%. Besides, the result in the data set filed under Bos taurus [8] was Active.
As to `CC(=O)O[C@H]1C(=O)[C@@]2(C)[C@H]([C@H](OC(=O)c3ccccc3)[C@]3(O)C[C@H](OC(=O)[C@H](O)[C@@H](NC(=O)c4ccccc4)c4ccccc4)C(C)=C1C3(C)C)[C@]1(OC(C)=O)CO[C@@H]1C[C@@H]2O` [PACLITAXEL], the 50% inhibitory concentration (IC50) amounted to 346 nM in [14]; 300 nM in [1]; 533 nM in [2]; 161 nM in data set [5]; 1.38 nM in the data set on A2780. Also, the Activity entry with Mus musculus was “Non-toxic”; with DLD-1 [13], 8 days. In the data set on DLD-1 [6], the outcome was inactive.
`CCC(=O)O[C@H]1C(=O)[C@@]2(C)[C@H]([C@H](OC(=O)c3ccccc3)[C@]3(O)C[C@H](OC(=O)[C@H](O)[C@H](C=C(C)C)NC(=O)C4=CCCC4)C(C)=C1C3(C)C)[C@]1(OC(C)=O)CO[C@@H]1C[C@@H]2O`: the IC50 in data set [14] was 14 nM; in data set [1], 6 nM; in the data set with MCF7 [15], 0.4 nM; in data set [18] it was 1.2 nM. The “Ratio IC50” value was 15 in the data set with MCF7 [16] and 12 in the data set with C6.

The values are drawn from ChEMBL document CHEMBL1150351, “Design, synthesis, and biological evaluation of new-generation taxoids” (J Med Chem, 2008).
